GPR7 antag – antagonists of human GPR7 (neuropeptides B/W receptor 1); inhibition, % at 4.4 µM; hit rate 1.1% among 290,000; GPR7-expressing cells, fluorescence antagonist assay; P48145; in the data active = inhibition above about 16%, passing the limit was not always enough;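 also: cells stimulated with the agonist NPW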
OX1R antag-1 – human HCRTR1 antagonism. CHO/OX1R cells, Fluo-8 calcium fluorescence, orexin A. hit rate 0.43% among 330,000. O43613. inhibition, % at 5 µM. AID 434989;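 active = inhibition above its plate's threshold, mean inhibition of all tested compounds on the plate plus 3 SD, cut at about 37% in these data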
Target sequence (O43613 whole entry, looked up): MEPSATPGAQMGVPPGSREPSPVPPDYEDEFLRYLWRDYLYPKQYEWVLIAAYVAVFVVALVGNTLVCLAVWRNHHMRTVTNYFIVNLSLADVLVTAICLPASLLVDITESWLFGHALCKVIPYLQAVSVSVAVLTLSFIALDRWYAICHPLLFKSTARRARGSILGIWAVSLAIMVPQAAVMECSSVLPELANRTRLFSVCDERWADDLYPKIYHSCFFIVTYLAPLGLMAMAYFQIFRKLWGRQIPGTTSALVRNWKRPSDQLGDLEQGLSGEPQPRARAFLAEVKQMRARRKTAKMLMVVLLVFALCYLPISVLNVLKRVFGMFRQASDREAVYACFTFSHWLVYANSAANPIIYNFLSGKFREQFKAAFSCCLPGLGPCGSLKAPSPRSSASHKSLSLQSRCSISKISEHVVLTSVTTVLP
CHO parental Ca – counter-screen: ATP calcium response change in parental CHO cells; parental CHO-K1, ATP-induced calcium, Fluo-8 fluorescence; inhibition, % at 5.6 µM; hit rate 0.63% among 330,000;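 active = inhibition above that plate's mean sample inhibition plus 3 SD, cut at about 26% in these data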
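test system = CHO parental line | reagent = ATP stimulus | measured by = intracellular calcium via Fluo-8 no-wash fluorescent dye | control set = ATP and no-ATP DMSO wells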
GalR3 antagonist – antagonists of human GalR3; inhibition, % at 3 µM; AID 651719; O60755; hit rate 0.44% among 360,000; HEK293 GalR3-CNG cAMP membrane potential fluorescence; galR3 body fused to GalR1 C-terminus;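 active = inhibition above the screen-wide average plus 3 SD, cut at about 13% in these data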;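 also: forskolin and galanin both at EC90 stimulate the cells; cAMP rise reported by CNG channel membrane potential dye signal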
OX1R antag-2 – OX1R (human) antagonism; inhibition, % at 6.6 µM; hit rate 1.8% among 330,000; O43613; OX1R-expressing cells, FRET antagonist read-out; AID 485270; in the data active = inhibition mostly above about 38%, no sharp cut-off; inactive = mostly below about 40%
OX1R Ca confirm – OX1R (human) antagonism, confirmed. AID 492963. hit rate 38% among 1,100. CHO/OX1R cells, orexin A calcium Fluo-8 fluorescence. inhibition, % at 5 µM. shares compounds with OX1R antag-1; in the data active = inhibition above about 29%
CHO Ca triplic – counter-screen: parental CHO calcium response change, triplicate; shares compounds with OX1R antag-1; parental CHO-K1, ATP-induced calcium, Fluo-8 fluorescence; inhibition, % at 5.6 µM; hit rate 9.3% among 1,100; AID 492965;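 active = inhibition above a per-plate limit, the mean inhibition of that plate's test compounds plus 3 SD, cut at about 25% in these data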
OX1R HTRF conf – OX1R (human) antagonism, HTRF confirmed. OX1R-expressing cells, HTRF antagonist assay. hit rate 49% among 1,800. shares compounds with OX1R antag-2. inhibition, % at 6.6 µM; in the data active = inhibition above about 55%;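 also: CHO cells expressing OX1R stimulated with orexin A at about EC80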
CHO-K1 HTRF – counter-screen for OX1R antagonists: effect in parental CHO-K1 cells. shares compounds with OX1R antag-2. hit rate 48% among 1,800. AID 493232. inhibition, % at 6.6 µM. HTRF counterscreen; in the data active = inhibition above about 17%
Hits are given with their value; – = inactive; · = not tested or not shown. Compounds with a hit are over-represented: about 3.1% of the library has one in this group of screens.

SMILES | GPR7 antag | OX1R antag-1 | CHO parental Ca | GalR3 antagonist | OX1R antag-2 | OX1R Ca confirm | CHO Ca triplic | others
O=C(C(=O)N1CCC(CNS(=O)(=O)c2ccc(F)c(F)c2)CC1)c1cc2ccccc2o1 | · | · | · | – | · | · | ·
CCOC(=O)C1=CCN(S(=O)(=O)c2ccccc2Br)C1c1cccc(Cl)c1 (stereo not drawn) | · | · | · | – | · | · | ·
COc1ccc(-c2cn3c(C)c(C(=O)Nc4cccc(NC(C)=O)c4)sc3n2)cc1 | – | – | – | – | – | – | –
Cc1cc(C)n2nc(SCC(=O)NC3(C#N)CCCCC3)nc2n1 | · | · | · | – | · | · | ·
CCN1CCN(C(c2nnnn2Cc2ccc3c(c2)OCO3)C(C)C)CC1 (stereo not drawn) | – | – | – | – | – | · | ·
COc1cccc(NC(=O)c2cnc(NS(=O)(=O)c3ccccc3)nc2)c1 | · | · | · | – | · | · | ·
CCOC(=O)c1oc2ccc(S(=O)(=O)Nc3ccc4c(c3)n(C)c(=O)n4C)cc2c1C | – | 47 | – | – | – | – | –
O=C(O)CCn1c(SCCOc2ccccc2)nc2ccccc21 | – | 58 | – | – | 87 | 32 | – | OX1R HTRF conf=75;CHO-K1 HTRF=–
COc1cc(OC)c(-c2nc3ccccc3s2)cc1OC | – | 54 | – | – | 94 | 36 | – | OX1R HTRF conf=93;CHO-K1 HTRF=–
CC[n+]1c(/C=C2\Sc3ccccc3N2C)ccc2cccc(C)c21 | – | · | · | – | · | · | ·
CCc1ccc(OCC(=O)c2c(O)c3ccccc3oc2=O)cc1 | – | – | – | – | – | · | ·
CCN(CC)CCn1c(=N)n(CC(O)COc2cccc(C)c2)c2ccccc21 (stereo not drawn) | – | – | – | – | – | · | ·
N#Cc1c(NC(=O)CSc2nc(N)cc(=O)[nH]2)sc2c1CCCC2 | – | – | – | – | – | – | –
CC(=O)c1cccc(-c2ccnc3c2CC(C(=O)Nc2cccc(Oc4ccccc4)c2)O3)c1 (stereo not drawn) | · | · | · | – | · | · | ·
CC(=O)N1CCN(S(=O)(=O)c2cccc(C(=O)N(C)Cc3ccc(C)o3)c2)CC1 | · | · | · | – | · | · | ·
CN1c2ccccc2C(O)=C(C(=S)Nc2ccc(F)c(Cl)c2)S1(=O)=O | – | – | – | – | 82 | · | · | OX1R HTRF conf=–;CHO-K1 HTRF=–
CC(=O)Nc1cccc(-c2nc3ccccc3s2)c1 | – | – | – | – | 76 | – | – | OX1R HTRF conf=–;CHO-K1 HTRF=–
NC(=O)[C@@H]1CCCN1C(=O)[C@@H](Cc1ccccc1)NC(=O)[C@H]1O[C@@H](n2ccc(=O)[nH]c2=O)[C@H](O)[C@@H]1O | · | · | · | – | · | · | ·
CC(C)(C)S(=O)N1C[C@@H]2CC(=O)C(c3ccccc3)=C2[C@H]1CCO (stereo partly drawn) | · | · | · | – | · | · | ·
N#CC1=C(N)Nc2ncnn2C1c1ccccc1 (stereo not drawn) | – | – | – | · | – | · | ·
COc1cccc(CNC(=O)c2cccc(S(=O)(=O)N3CCN(c4ccc(F)cc4)CC3)c2)c1 | · | – | – | – | – | – | –
CC1CC(C)CN(C(CCc2ccccc2)C(=O)NC2CCCCC2)C1 (stereo not drawn) | · | · | · | – | · | · | ·
Cc1c(C(=O)N(C)Cc2ccc(F)cc2)sc(=O)n1Cc1ccc(Cl)c(Cl)c1 | · | · | · | – | · | · | ·
CC[C@]12c3[nH]c4cc(-c5ccco5)ccc4c3CCN1C(=O)[C@@H](CC(=O)NC/C=C(\C)CCC=C(C)C)C[C@@H]2C(=O)N1CCN(C(=O)c2ccco2)CC1 | · | 94 | – | · | 58 | 74 | – | OX1R HTRF conf=76;CHO-K1 HTRF=–
CCOC(=O)c1ccc(CNCc2ccccc2)cc1 | – | – | – | – | 80 | · | · | OX1R HTRF conf=–;CHO-K1 HTRF=–
CCCCCNC(=O)C(c1ccncc1)n1c(=O)c(-c2cc3ccccc3[nH]2)nc2ccccc21 (stereo not drawn) | · | · | · | – | · | · | ·
COc1ccc(/C=N/NC(=O)c2ccc3ccccc3c2)cc1OS(=O)(=O)c1ccc(NC(C)=O)cc1 | – | 60 | – | – | 63 | 41 | – | OX1R HTRF conf=–;CHO-K1 HTRF=–
Cc1cc2c(cc1C)-c1nnnn1C(N1CCCC1)C(=O)N2 (stereo not drawn) | · | · | · | – | · | · | ·
Fc1ccc2nc(Nc3nc4c(F)cccc4s3)sc2c1 | – | 68 | – | – | – | 51 | –

Compound activity (PubChem BioAssay)
